Laboratory results from ChEMBL document CHEMBL4382210, “Identification of novel benzothiopyranone compounds against Mycobacterium tuberculosis through scaffold morphing from benzothiazinones” (Eur J Med Chem, 2018).

Assays:
[1] = Metabolic stability in human liver microsomes assessed as parent compound remaining at 1 uM measured after 30 mins in presence of NADPH by LC-MS/MS analysis; type: ADME, Microsome; settings: read-out: Stability
In short: (§1)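 Male CD-1 mouse or pooled human liver microsomes (1 mg/mL protein), compound at 1 µM, 37 °C. Reaction started with 1 mM NADPH and quenched with cold ACN/MeOH containing internal standard. Parent remaining measured by LC-MS/MS; the 30-min value is normalised to time zero.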

[2] = AUC (0 to infinity) in BALB/C mouse at 25 mg/kg, po by LC/TSQ quantum access mass spectrometry; type: ADME, organism-based; parameters: dose 25 mg/kg, time infinity, route oral; settings: in vivo
In short: (§2)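 Male Balb/c mice (22–23 g), three per route. Single dose of 25 mg/kg p.o. (2.5 mg/mL in 0.5% carboxymethyl cellulose + 0.5% Tween 80) or 10 mg/kg i.v. (2.0 mg/mL in 20% HP-β-CD with 4 mol/L HCl). Blood sampled 5, 15, 30 min, 1, 2, 4, 7, 24 h. Plasma extracted with acetonitrile plus terfenadine internal standard, then LC-MS/MS on a C18 column. F = (AUCpo×dose_iv)/(AUCiv×dose_po).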

Cytochrome P450 2D6 = Cytochrome P450 2D6 (Homo sapiens, UniProt P10635); experiment: Inhibition of CYP2D6 in human liver microsomes after 20 mins by LC-MS/MS analysis; type: ADME
Chain of Cytochrome P450 2D6 (P10635 whole entry, canonical isoform): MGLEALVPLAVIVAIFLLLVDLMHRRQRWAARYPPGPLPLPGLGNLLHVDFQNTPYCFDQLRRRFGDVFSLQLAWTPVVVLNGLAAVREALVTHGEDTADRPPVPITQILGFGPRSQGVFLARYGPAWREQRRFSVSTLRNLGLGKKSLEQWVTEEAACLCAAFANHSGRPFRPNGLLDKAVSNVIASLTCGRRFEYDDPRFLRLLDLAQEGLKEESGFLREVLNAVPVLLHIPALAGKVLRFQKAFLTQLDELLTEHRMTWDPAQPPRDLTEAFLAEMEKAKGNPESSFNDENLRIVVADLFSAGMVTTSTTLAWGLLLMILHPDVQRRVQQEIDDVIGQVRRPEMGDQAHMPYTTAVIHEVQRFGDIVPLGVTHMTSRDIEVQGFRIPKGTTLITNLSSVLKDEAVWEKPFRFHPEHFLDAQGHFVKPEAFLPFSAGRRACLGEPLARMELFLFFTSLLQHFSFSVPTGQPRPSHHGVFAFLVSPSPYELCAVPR
In short: (§3)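 Compound at 0.1–50 µM incubated 20 min with human liver microsomes (0.2 mg/mL) and the CYP isoform, alongside isoform-specific probe substrates. Substrate remaining measured by LC-MS/MS at each concentration to derive IC50.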

[3] = MRT (0 to infinity) in BALB/C mouse at 10 mg/kg, iv by LC/TSQ quantum access mass spectrometry; type: ADME, organism-based; settings: in vivo; in short: as §2
HepG2 = experiment: Cytotoxicity against human HepG2 cells assessed as reduction in cell viability after 48 hrs by MTT assay; type: cell-based; settings: HepG2, 48 h
In short: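 Vero or HepG2 cells in RPMI1640 with 10% FBS at 37 °C, 5% CO2, seeded at 4×10^5 cells/mL. Threefold dilutions at 64–0.26 µg/mL final for 48 h. Cells then washed with HBSS, MTT added for 4 h, absorbance read at 492 nm. IC50 taken relative to untreated control.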

Cytochrome P450 2C9 = Cytochrome P450 2C9 (Homo sapiens, UniProt P11712); experiment: Inhibition of CYP2C9 in human liver microsomes after 20 mins by LC-MS/MS analysis; type: ADME; in short: as §3
Chain of Cytochrome P450 2C9 (P11712 whole entry): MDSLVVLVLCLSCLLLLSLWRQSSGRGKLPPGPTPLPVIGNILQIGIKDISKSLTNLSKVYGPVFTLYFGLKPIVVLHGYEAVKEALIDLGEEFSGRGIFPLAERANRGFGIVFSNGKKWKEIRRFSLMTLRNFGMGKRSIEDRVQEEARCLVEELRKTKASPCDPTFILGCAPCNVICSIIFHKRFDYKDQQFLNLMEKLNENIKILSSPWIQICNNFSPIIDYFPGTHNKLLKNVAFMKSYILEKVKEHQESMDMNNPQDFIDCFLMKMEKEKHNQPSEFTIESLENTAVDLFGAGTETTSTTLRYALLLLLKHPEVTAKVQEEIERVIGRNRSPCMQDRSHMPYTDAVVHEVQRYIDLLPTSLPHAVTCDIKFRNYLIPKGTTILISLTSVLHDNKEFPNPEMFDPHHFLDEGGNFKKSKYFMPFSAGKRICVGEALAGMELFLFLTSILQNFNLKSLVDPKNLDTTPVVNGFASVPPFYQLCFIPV

[4] = target: Voltage-gated inwardly rectifying potassium channel KCNH2 (Homo sapiens, UniProt Q12809); experiment: Inhibition of human ERG expressed in HEK293 cells by whole-cell patch clamp assay; type: cell-based
Chain of Voltage-gated inwardly rectifying potassium channel KCNH2 (Q12809 whole entry): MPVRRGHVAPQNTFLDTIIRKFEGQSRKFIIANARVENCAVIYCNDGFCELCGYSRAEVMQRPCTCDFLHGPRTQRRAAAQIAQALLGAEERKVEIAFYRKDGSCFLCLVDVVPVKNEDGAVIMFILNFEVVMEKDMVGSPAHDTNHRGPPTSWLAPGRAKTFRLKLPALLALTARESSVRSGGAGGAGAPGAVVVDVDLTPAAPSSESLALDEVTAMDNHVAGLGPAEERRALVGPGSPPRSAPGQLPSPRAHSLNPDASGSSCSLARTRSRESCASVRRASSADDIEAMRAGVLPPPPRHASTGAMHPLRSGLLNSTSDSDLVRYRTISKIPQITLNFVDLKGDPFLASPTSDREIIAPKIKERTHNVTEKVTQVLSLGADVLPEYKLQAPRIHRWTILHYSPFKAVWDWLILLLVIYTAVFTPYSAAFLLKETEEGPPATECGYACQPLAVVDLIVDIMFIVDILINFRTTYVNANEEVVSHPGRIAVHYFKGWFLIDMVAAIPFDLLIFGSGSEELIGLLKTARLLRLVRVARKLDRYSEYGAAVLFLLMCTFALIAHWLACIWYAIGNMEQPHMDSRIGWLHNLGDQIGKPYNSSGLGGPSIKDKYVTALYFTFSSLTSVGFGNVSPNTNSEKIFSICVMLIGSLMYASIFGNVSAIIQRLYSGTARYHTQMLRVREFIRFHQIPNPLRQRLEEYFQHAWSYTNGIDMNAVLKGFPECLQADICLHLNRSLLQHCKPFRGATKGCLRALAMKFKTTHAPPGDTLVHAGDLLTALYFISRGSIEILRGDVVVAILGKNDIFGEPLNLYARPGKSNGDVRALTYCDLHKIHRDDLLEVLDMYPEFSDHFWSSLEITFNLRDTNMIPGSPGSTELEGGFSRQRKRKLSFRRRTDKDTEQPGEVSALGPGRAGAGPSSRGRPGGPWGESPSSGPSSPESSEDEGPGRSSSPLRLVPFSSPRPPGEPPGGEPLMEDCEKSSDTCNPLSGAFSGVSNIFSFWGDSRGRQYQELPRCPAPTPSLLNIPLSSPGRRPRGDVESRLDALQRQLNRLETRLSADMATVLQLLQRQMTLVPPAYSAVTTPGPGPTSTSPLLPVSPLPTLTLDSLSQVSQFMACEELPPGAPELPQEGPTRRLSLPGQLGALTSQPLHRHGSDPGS
In short: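 HEK293 cells stably transfected with hERG. Current recorded by whole-cell manual patch clamp at 25 °C, sampled at 10 kHz. Five concentrations tested (30, 10, 3.0, 1.0, 0.3 µM) in duplicate for IC50, with dofetilide as positive control.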

[5] = Oral bioavailability in BALB/C mouse at 25 mg/kg by LC/TSQ quantum access mass spectrometry; type: ADME, organism-based; settings: in vivo; in short: as §2
[6] = AUC (0 to 24 hrs) in BALB/C mouse at 10 mg/kg, iv by LC/TSQ quantum access mass spectrometry; type: ADME, organism-based; parameters: time < 24 hr, dose 10 mg/kg, route intravenous; settings: in vivo; in short: as §2
[7] = Half life in human hepatocytes assessed per million cells at 1 uM incubated up to 120 mins by LC-MS/MS analysis; type: ADME, cell-based, Hepatocyte
In short: (§4)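 Pooled male CD-1 mouse or pooled human hepatocytes at 1 million cells/mL final, compound at 1 µM. Incubated at 37 °C in a CO2 incubator with shaking (~100 rpm). Samples taken at 0, 15, 30, 60, 90 and 120 min and quenched with cold ACN/MeOH containing internal standard. Parent compound remaining measured by LC-MS/MS.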

[8] = MRT (0 to infinity) in BALB/C mouse at 25 mg/kg, po by LC/TSQ quantum access mass spectrometry; type: ADME, organism-based; settings: in vivo; in short: as §2
[9] = Elimination half life in BALB/C mouse at 10 mg/kg, iv by LC/TSQ quantum access mass spectrometry; type: ADME, organism-based; settings: in vivo, read-out: beta t1/2 (converted); in short: as §2
[10] = AUC (0 to 24 hrs) in BALB/C mouse at 25 mg/kg, po by LC/TSQ quantum access mass spectrometry; type: ADME, organism-based; parameters: time < 24 hr, dose 25 mg/kg, route oral; settings: in vivo; in short: as §2
[11] = Elimination half life in BALB/C mouse at 25 mg/kg, po by LC/TSQ quantum access mass spectrometry; type: ADME, organism-based; settings: in vivo, read-out: beta t1/2 (converted); in short: as §2
[12] = Clearance in BALB/C mouse at 10 mg/kg, iv by LC/TSQ quantum access mass spectrometry; type: ADME, organism-based; settings: in vivo; in short: as §2
[13] = Cmax in BALB/C mouse at 25 mg/kg, po by LC/TSQ quantum access mass spectrometry; type: ADME, organism-based; parameters: dose 25 mg/kg, route oral; settings: in vivo; in short: as §2
[14] = Intrinsic clearance in human hepatocytes assessed per million cells at 1 uM incubated up to 120 mins by LC-MS/MS analysis; type: ADME, cell-based, Hepatocyte; settings: read-out: CLH; in short: as §4
[15] = Half life in CD-1 mouse hepatocytes assessed per million cells at 1 uM incubated up to 120 mins by LC-MS/MS analysis; type: ADME, cell-based, Hepatocyte; in short: as §4
[16] = AUC (0 to infinity) in BALB/C mouse at 10 mg/kg, iv by LC/TSQ quantum access mass spectrometry; type: ADME, organism-based; parameters: dose 10 mg/kg, route intravenous, time infinity; settings: in vivo; in short: as §2
[17] = Acute toxicity in po dosed BALB/C mouse assessed as mortality administered as single dose measured during 7 days observation period; type: organism-based; settings: in vivo
In short: (§5)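 Female Balb/c mice (18–21 g), ten animals, given one oral dose of 2 g/kg. Survivors counted after 7 days of observation.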

[18] = Metabolic stability in CD-1 mouse liver microsomes assessed as parent compound remaining at 1 uM measured after 30 mins in presence of NADPH by LC-MS/MS analysis; type: ADME, Microsome; settings: read-out: Stability; in short: as §1
[19] = system: Mycobacterium tuberculosis; experiment: Antimicrobial activity against Mycobacterium tuberculosis H37Rv infected in BALB/C mouse assessed as bacterial burden in mouse lung at 100 mg/kg, po administered via gavage treated 5 times per week for 3 weeks starting from day 10 post infection (reference value: 7.102 +/- 0.152 log10CFU); type: functional
[20] = Tmax in BALB/C mouse at 25 mg/kg, po by LC/TSQ quantum access mass spectrometry; type: ADME, organism-based; settings: in vivo; in short: as §2
Cytochrome P450 3A4 = Cytochrome P450 3A4 (Homo sapiens, UniProt P08684); experiment: Inhibition of CYP3A4 in human liver microsomes after 20 mins by LC-MS/MS analysis; type: ADME; in short: as §3
Chain of Cytochrome P450 3A4 (P08684 whole entry): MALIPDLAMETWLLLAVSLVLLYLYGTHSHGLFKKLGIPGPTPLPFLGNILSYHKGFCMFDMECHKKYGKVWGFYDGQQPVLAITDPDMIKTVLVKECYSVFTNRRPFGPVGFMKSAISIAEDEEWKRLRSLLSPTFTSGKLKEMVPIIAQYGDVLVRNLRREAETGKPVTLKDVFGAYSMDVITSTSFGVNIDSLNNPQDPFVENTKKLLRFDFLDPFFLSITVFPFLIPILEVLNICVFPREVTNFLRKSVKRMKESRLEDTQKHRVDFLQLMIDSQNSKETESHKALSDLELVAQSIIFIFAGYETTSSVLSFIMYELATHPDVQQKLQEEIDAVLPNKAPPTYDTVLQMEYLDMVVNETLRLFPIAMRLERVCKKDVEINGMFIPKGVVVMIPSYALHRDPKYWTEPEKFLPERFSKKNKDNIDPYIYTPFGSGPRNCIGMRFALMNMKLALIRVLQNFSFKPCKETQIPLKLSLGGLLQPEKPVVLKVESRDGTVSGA

[21] = Acute toxicity in BALB/C mouse assessed as mouse survival at 2 g/kg, po administered as single dose measured during 7 days observation period; type: organism-based; settings: in vivo, 2000 mg/kg, 168 h; in short: as §5
[22] = system: Mycobacterium tuberculosis; experiment: Antimicrobial activity against Mycobacterium tuberculosis H37Rv after 7 days by MABA; type: functional; settings: 168 h
In short: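 Strain H37Rv or clinical isolates grown to late log phase in 7H9-ADC-TG, washed, resuspended in PBS, filtered (8 µm) and frozen. On day 7 Tween 80 and alamar blue added, read 16–24 h later (ex 530/em 590). MIC = lowest concentration giving ≥90% fluorescence reduction versus bacterium-only controls.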

Cytochrome P450 2C19 = Cytochrome P450 2C19 (Homo sapiens, UniProt P33261); experiment: Inhibition of CYP2C19 in human liver microsomes after 20 mins by LC-MS/MS analysis; type: ADME; in short: as §3
Chain of Cytochrome P450 2C19 (P33261 whole entry): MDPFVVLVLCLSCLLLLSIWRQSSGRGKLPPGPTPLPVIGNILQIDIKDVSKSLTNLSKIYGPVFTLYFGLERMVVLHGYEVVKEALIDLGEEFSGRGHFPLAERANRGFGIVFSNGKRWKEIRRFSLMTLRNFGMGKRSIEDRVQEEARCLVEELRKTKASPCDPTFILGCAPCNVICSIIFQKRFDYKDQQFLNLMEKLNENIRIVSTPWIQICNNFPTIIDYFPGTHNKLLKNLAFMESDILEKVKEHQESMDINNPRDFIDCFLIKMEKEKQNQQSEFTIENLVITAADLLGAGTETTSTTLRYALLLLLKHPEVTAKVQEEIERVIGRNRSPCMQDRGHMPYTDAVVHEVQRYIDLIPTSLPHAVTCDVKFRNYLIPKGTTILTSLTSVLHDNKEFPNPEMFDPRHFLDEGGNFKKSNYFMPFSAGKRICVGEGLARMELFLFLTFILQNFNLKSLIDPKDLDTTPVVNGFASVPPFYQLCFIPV

Structure (SMILES): O=c1cc(N2CCN(CC3CCCCC3)CC2)sc2c([N+](=O)[O-])cc(C(F)(F)F)cc12
- remaining at 0.5 h, 1 µM [1]: 66.7%
- AUC(0-inf) [2]: 1700 ng·h/mL
- IC50 (Cytochrome P450 2D6): > 50 µM
- MRT inf [3]: 4.91 h
- IC50 (HepG2): > 64 µg/mL
- IC50 (Cytochrome P450 2C9): > 50 µM
- IC50 [4]: > 30 µM
- bioavailability [5]: 13.1%
- AUC(0-t) at 24 h [6]: 4950 ng·h/mL
- half-life at 1 µM [7]: 3.73 h
- MRT inf [8]: 6.59 h
- half-life [9]: 6.54 h
- AUC(0-t) at 24 h [10]: 1580 ng·h/mL
- half-life [11]: 7.25 h
- clearance [12]: 32.3 mL/min/kg
- Cmax [13]: 588 ng/mL
- hepatocyte CLint at 1 µM [14]: 3.1 µL/min/1e6 cells
- half-life at 1 µM [15]: 7.7 h
- AUC(0-inf) [16]: 5180 ng·h/mL
- LD50 at 168 h [17]: > 2000 mg/kg
- remaining at 0.5 h, 1 µM [18]: 61.5%
- Activity [19]: 1.678 log10CFU
- Tmax [20]: 0.5 h
- IC50 (Cytochrome P450 3A4): > 50 µM
- Activity [21]: Non-Toxic
- MIC90 [22]: < 0.016 µg/mL
- IC50 (Cytochrome P450 2C19): > 50 µM
